In ChEMBL document CHEMBL3871264, “Design of a novel thiophene inhibitor of 15-lipoxygenase-1 with both anti-inflammatory and neuroprotective properties” (Eur J Med Chem, 2016):

Target: T1, Polyunsaturated fatty acid lipoxygenase ALOX15 (Mus musculus) (UniProt P39654)
T1 sequence (whole entry): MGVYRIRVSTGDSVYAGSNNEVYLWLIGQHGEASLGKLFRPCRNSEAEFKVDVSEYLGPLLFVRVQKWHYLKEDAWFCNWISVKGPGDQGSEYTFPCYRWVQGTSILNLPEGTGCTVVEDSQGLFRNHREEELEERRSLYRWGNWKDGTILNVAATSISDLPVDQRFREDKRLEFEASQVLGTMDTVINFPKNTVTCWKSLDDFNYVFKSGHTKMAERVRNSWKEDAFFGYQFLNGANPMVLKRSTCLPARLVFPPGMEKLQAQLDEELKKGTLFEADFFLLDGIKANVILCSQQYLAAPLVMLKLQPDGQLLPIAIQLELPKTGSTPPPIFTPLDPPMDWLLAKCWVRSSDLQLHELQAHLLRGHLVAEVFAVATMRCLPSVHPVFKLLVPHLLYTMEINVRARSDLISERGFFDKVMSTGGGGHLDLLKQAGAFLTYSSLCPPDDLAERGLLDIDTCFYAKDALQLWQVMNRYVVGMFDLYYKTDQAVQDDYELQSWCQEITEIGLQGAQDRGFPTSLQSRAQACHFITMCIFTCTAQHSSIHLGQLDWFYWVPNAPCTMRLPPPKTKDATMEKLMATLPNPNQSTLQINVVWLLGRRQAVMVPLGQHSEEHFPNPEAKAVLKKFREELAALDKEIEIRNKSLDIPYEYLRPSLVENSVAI
Experiment: Inhibition of 15-LOX-1 in C57bl/6 mouse precision-cut lung slices assessed as reduction in LPS-stimulated TNFalpha mRNA expression level at 50 uM incubated for 20 hrs followed by LPS stimulation for 4 hrs in presence of linoleic acid by RT-qPCR analysis
In short: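 Lung slices, 250 μm, were cut from agarose-filled lungs of male C57bl/6 mice aged 8-10 weeks and cultured at 37 °C in 5% CO2 in supplemented DMEM, 3 slices per well. Inhibitor was given for 20 h with 10 μM linoleic acid. For the last 4 h, 10 ng/ml LPS plus 10 ng/ml IFNγ were added. Read-out was RT-qPCR (10 ng cDNA, GAPDH assay included), in duplicate or triplicate wells, as fold change versus LPS/linoleic acid control, with 4-6 independent experiments.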

inhibition: 50%
Compound: CCCCNC(=O)c1cc(-c2ccccc2)sc1N
